The results in this text go back to ChEMBL document CHEMBL1123678, “Octahydropyrazino[2',3':3,4]pyrido[1,2-a]indoles. A new class of potent antihypertensive agents” (1987).

Experiment [1] concerns Rattus norvegicus. In words: Vasopressor responses to epinephrine as a measure of the alpha-1-adrenoceptor blocking activity at 10 mg/kg administered orally was reported to have no change. It counts as functional, organism-based. Also noted: dose 10 mg/kg.
Experiment [2] deals with Rattus norvegicus. Briefly: Antihypertensive activity was determined in cannulated spontaneously hypertensive rats(SHR) and maximum decrease of mean arterial blood pressure (MABP) at 10 mg/kg oral dose. It counts as functional, Artery. The method, boiled down: (§1)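 Cannulated SHR given compound by gastric gavage in 0.5% methylcellulose (5 mL/kg), doses 0.1–50 mg/kg, 4–8 animals per dose, after 1-h equilibration. MABP recorded for 4 h; maximal % decrease reported with time to peak effect. Significance by two-way analysis of variance.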

Experiment [3] has as its system Rattus norvegicus. Briefly: Antihypertensive activity was determined in cannulated spontaneously hypertensive rats(SHR) and maximum decrease of mean arterial blood pressure (MABP) at 1 mg/kg oral dose. It counts as functional, Artery. The method, boiled down: as §1
Experiment [4] deals with Rattus norvegicus. Briefly: Antihypertensive activity was determined in cannulated spontaneously hypertensive rats(SHR) and activity rating was given with respect to MABP values at 10 mg/kg oral dose;a decrease of MABP by >40% at 10 mg/kg and by 10-207. The experiment is classed as functional, organism-based. The method, boiled down: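 Cannulated SHR dosed orally (gavage) in 0.5% methylcellulose, 5 mL/kg; 4–8 rats per dose. MABP monitored 4 h, maximal change taken. Rating scale: 0 = no significant activity at 50 mg/kg, stepping up to 6 = MABP fall >40% at 10 mg/kg and 10–20% at 0.25–1 mg/kg, based on % MABP decreases at set doses.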

Experiment [5] relates to Rattus norvegicus. Briefly: Antihypertensive activity was determined in cannulated spontaneously hypertensive rats(SHR) and maximum decrease of mean arterial blood pressure (MABP) at 0.5 mg/kg oral dose. The experiment is classed as functional, Artery. The essentials:
as §1

In experiment [6] the test system is Rattus norvegicus. Briefly: Antagonism of vasopressor responses to epinephrine as a measure of the alpha-1-adrenoceptor blocking activity at 5 mg/kg administered orally was reported to be reversed. It counts as functional, organism-based. Further details: dose 5 mg/kg.
Experiment [7] concerns Rattus norvegicus. In words: Antihypertensive activity was determined in cannulated spontaneously hypertensive rats(SHR) and heart rate response was reported to reduce by 10-25% after 4 hr at a peroral dose of 10 mg/kg. It counts as functional, organism-based. Further details: dose 10 mg/kg.
Experiment [8] relates to Rattus norvegicus. Briefly: Antihypertensive activity was determined in cannulated spontaneously hypertensive rats(SHR) and maximum decrease of mean arterial blood pressure (MABP) at 2.5 mg/kg oral dose. The experiment is classed as functional, Artery. The essentials:
as §1

For experiment [9], the system named is Rattus norvegicus. In words: Vasopressor responses to epinephrine as a measure of the alpha-1-adrenoceptor blocking activity at 10 mg/kg administered orally was reported to be reversed. The experiment is classed as functional, organism-based. Further details: dose 10 mg/kg.
Experiment [10] relates to Rattus norvegicus. In words: Antihypertensive activity was determined in cannulated spontaneously hypertensive rats(SHR) and heart rate response was reported to reduce by 10-25% after 4 hr at a peroral dose of 1.0 mg/kg. Further details: dose 1 mg/kg. The experiment is classed as functional, organism-based.
Experiment [11] deals with Rattus norvegicus. Briefly: Vasopressor responses to epinephrine as a measure of the alpha-1-adrenoceptor blocking activity at 1 mg/kg administered orally was reported to be antagonized. The experiment is classed as functional, organism-based. Further details: dose 1 mg/kg.
Experiment [12] relates to Rattus norvegicus. Briefly: Antihypertensive activity was determined in cannulated spontaneously hypertensive rats(SHR) and heart rate response was reported to reduce by 10-25% after 4 hr at a peroral dose of 2.5 mg/kg. It counts as functional, organism-based. Also noted: dose 2.5 mg/kg.
For experiment [13], the system named is Rattus norvegicus. Briefly: Antihypertensive activity was determined in cannulated spontaneously hypertensive rats(SHR) and heart rate response was reported to reduce by 10-25% after 4 hr at a peroral dose of 5 mg/kg. It counts as functional, organism-based. Also noted: dose 5 mg/kg.
The test system of experiment [14] is Rattus norvegicus. Briefly: Antihypertensive activity was determined in cannulated spontaneously hypertensive rats(SHR) and maximum decrease of mean arterial blood pressure (MABP) at 5 mg/kg oral dose. The experiment is classed as functional, Artery. The essentials:
as §1

Experiment [15] concerns Rattus norvegicus. In words: Vasopressor responses to epinephrine as a measure of the alpha-1-adrenoceptor blocking activity at 2.5 mg/kg administered orally was reported to be reversed. The experiment is classed as functional, organism-based. Also noted: dose 2.5 mg/kg.
Experiment [16] deals with Rattus norvegicus. In words: Antihypertensive activity was determined in cannulated spontaneously hypertensive rats(SHR) and maximum decrease of mean arterial blood pressure (MABP) at 50 mg/kg oral dose. The experiment is classed as functional, Artery. The method, boiled down:
as §1

The subject of experiment [17] is Rattus norvegicus. In words: Vasopressor responses to epinephrine as a measure of the alpha-1-adrenoceptor blocking activity at 1 mg/kg administered orally was reported to be reversed. Also noted: dose 1 mg/kg. The experiment is classed as functional, organism-based.
In experiment [18] the test system is Rattus norvegicus. In words: Antihypertensive activity was determined in cannulated spontaneously hypertensive rats(SHR) and marked bradycardia was reported at a dose of 10 mg/kg. The experiment is classed as functional, organism-based. Also noted: dose 10 mg/kg.
In experiment [19] the test system is Rattus norvegicus. Briefly: Antihypertensive activity was determined in cannulated spontaneously hypertensive rats(SHR) and heart rate response was reported to be reduce by 10-25% after 4 hr at a dose of 50 mg/kg. The experiment is classed as functional, organism-based. Further details: dose 50 mg/kg.
Experiment [20] relates to Rattus norvegicus. Briefly: Antihypertensive activity was determined in cannulated spontaneously hypertensive rats(SHR) and marked bradycardia was reported at a dose of 50 mg/kg. It counts as functional, organism-based. Also noted: dose 50 mg/kg.
In experiment [21] the test system is Rattus norvegicus. In words: Vasopressor responses to epinephrine as a measure of the alpha-1-adrenoceptor blocking activity at 25 mg/kg administered orally was reported to have no change. Further details: dose 25 mg/kg. The experiment is classed as functional, organism-based.
Experiment [22] has as its system Rattus norvegicus. In words: Antihypertensive activity was determined in cannulated spontaneously hypertensive rats(SHR) and maximum decrease of mean arterial blood pressure (MABP) at 25 mg/kg oral dose. The experiment is classed as functional, Artery. The method, boiled down: as §1
Experiment [23] has as its system Rattus norvegicus. In words: Vasopressor responses to epinephrine as a measure of the alpha-1-adrenoceptor blocking activity at 50 mg/kg administered orally was reported to be antagonized. The experiment is classed as functional, organism-based. Further details: dose 50 mg/kg.

The source made the active and inactive calls. The rule behind the calls is not given here.

On to `Cc1c2n(c3ccccc13)CCC1C2NCCN1CCOc1ccccc1` (configuration not stated), for which the outcome with Rattus norvegicus [1] was inactive. The “Decrease in MABP” value with Rattus norvegicus [2] was found to be 7%.
Take `COc1cc2nc(N3CCN(C(=O)c4ccco4)CC3)nc(N)c2cc1OC` [PRAZOSIN]: the “Decrease in MABP” value in the experiment with Rattus norvegicus [3] is 46%; in the experiment on Rattus norvegicus [2] it was 49%; in the experiment on Rattus norvegicus [5] it was 35%. In addition, the Activity rating result in the experiment with Rattus norvegicus [4] is “Active”.
For the compound `Br.CCCN1CCN(CCC)C2c3c(C)c4ccccc4n3CCC21` (configuration not stated), the Activity result with Rattus norvegicus [6], in the experiment with Rattus norvegicus [9], in the experiment with Rattus norvegicus [11] and with Rattus norvegicus [15] was “Antagonism reversed” each time. Moreover, the “Decrease in MABP” value with Rattus norvegicus [3] turned out to be 13%; in the experiment on Rattus norvegicus [8] it was 16%; in the experiment with Rattus norvegicus [2], 18%; with Rattus norvegicus [14] it was 12%. Moreover, the HR entry with Rattus norvegicus [7], in the experiment on Rattus norvegicus [10], in the experiment with Rattus norvegicus [12] and in the experiment with Rattus norvegicus [13] was “Heart rate response was reported to reduce by 10-25% after 4 hr at a peroral dose of 1.0 mg/kg” throughout.
For `CCN1CCN(C(C)C)C2CCn3c(c(C)c4cc(Br)ccc43)C21.Cl.Cl` (configuration not stated), the Decrease in MABP in the experiment with Rattus norvegicus [16] was determined as 20%.
Regarding `Cc1c2n(c3ccccc13)CCC1C2N(C)CCN1C` (configuration not stated), the figures for the “Decrease in MABP” value with Rattus norvegicus [2] and with Rattus norvegicus [14] were 23% and 13%, respectively.
In the case of `Br.CCCN1CCN(CC)C2CCn3c(c(C)c4ccccc43)C21` (configuration not stated), the “Decrease in MABP” value is reported as 13% with Rattus norvegicus [3], 24% in the experiment on Rattus norvegicus [8] and 42% in the experiment with Rattus norvegicus [2]. For the same compound, the Activity result in the experiment on Rattus norvegicus [9], with Rattus norvegicus [17] and in the experiment on Rattus norvegicus [15] was “Vasopressor response reversed” in each case. Moreover, the HR result with Rattus norvegicus [18] is given as “Heart rate response was reported to reduce by 10-25% after 4 hr at a peroral dose of 1.0 mg/kg”.
For `CCN1CCN(CC)[C@H]2c3c(C)c4ccccc4n3CC[C@H]21.Cl.Cl`, the “Decrease in MABP” value with Rattus norvegicus [16] amounted to 25%. In addition, the HR entry in the experiment on Rattus norvegicus [19] was “Heart rate response was reported to be reduce by 10-25% after 4 hr at a dose of 25 mg/kg”.
Turning to `Br.Br.CCN1CCNC2c3c(C)c4ccccc4n3CCC21` (configuration not stated), the HR entry in the experiment on Rattus norvegicus [20] is “Heart rate response was reported to reduce by 10-25% after 4 hr at a peroral dose of 25 mg/kg”. In addition, the result in the experiment with Rattus norvegicus [1] and in the experiment with Rattus norvegicus [21] was inactive. Also, the “Decrease in MABP” value was determined as 26% with Rattus norvegicus [22], 23% with Rattus norvegicus [2] and 31% in the experiment with Rattus norvegicus [16]. In addition, the Activity result with Rattus norvegicus [23] was “Vasopressor response antagonized”.
